# Laboratory results reported in ChEMBL document CHEMBL4513216, “Probing the Open Global Health Chemical Diversity Library for Multistage-Active Starting Points for Next-Generation Antimalarials” (ACS Infect Dis, 2020).
# Assay: Toxicity liver stage against HepG2, at 10uM
# Assay type: cell-based
# Parameters: test concentration 10 uM, cell line HepG2-A16-CD81EGFP
# Conditions: human, HepG2-A16-CD81EGFP cells; read-out: INHIBITION
# Summary of the method: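 Uninfected HepG2-A16-CD81EGFP cells, 3 × 10^3 per well, 1536-well, plated on prespotted compound at 10 μM final, parasite-free screening media added to match infected plates; puromycin 10 μM positive, DMSO 0.5% negative; run in parallel with 48 h PbLuc assay at 37 °C, 5% CO2; viability by CellTiter-Glo luminescence, normalized to controls.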
row,Structure (SMILES),cytotoxicity at 10 µM [%]
1,COc1ccc(CCCN(C)C(=O)c2cc(C(C)=O)c[nH]2)cc1OC,2.24
2,CCc1nc(-c2ccc(NC(=O)N3CCOCC3)cc2)no1,5.48
3,O=C(Nc1ccc(Br)cc1F)c1cc(CN2CCOCC2)on1,6.39
4,COCCn1c(-c2cccc(OC)c2)cnc1NC(=O)NCCC(C)C,12.9
5,CCOC(=O)[C@@H]1[C@H]2CN(C(=O)OC)CCN2C[C@H]1c1ccccc1,6.72
6,COc1cccc(-c2cc(C(=O)Nc3nc[nH]n3)[nH]n2)c1,-5.51
7,O=C(Nc1ncnc2c1CCC2)c1cccc(F)c1,-172
8,COCC(C)(O)CNC(=O)c1cc(-c2cc(OC)ccc2OC)nn1C (configuration not stated),-6.42
9,CC(=O)OC1CN(c2nc3c(C)cccc3s2)C1,-5.14
10,Cn1cccc1C(=O)N1CCC2(CC1)CN(S(C)(=O)=O)c1ccccc12,4.73
11,COCCN(C)C(=O)c1nc2c(s1)CCCN2c1ncccn1,-131
12,O=S(=O)(NC1=NCN(CCc2cccs2)CN1)c1ccc(Br)cc1,-2.35
13,COCCC(=O)N1CCC2(CN(Cc3ccc(OC)c(F)c3)C2)C1,-10.4
14,O=C(Cc1ccsc1)NCC1OCCc2cn(CC3CC3)nc21 (configuration not stated),9.77
15,CC(C)c1noc(C2CCN(C(=O)c3cccs3)CC2)n1,1.51
16,CCn1nccc1CNc1nc(N)nc2c1nc(C)n2C,-8.13
17,Cc1nc(NCCc2ccccc2)cc(C(=O)N2CCCCC2)n1,-6.27
18,Cc1nc(=O)c2ccccc2n1C1=CCN(CC(=O)N2CCCC2)CC1,-7.45
19,Oc1cc(-c2ccccn2)nc(C2CCN(Cc3ccncc3)CC2)n1,-7.56
20,NC(=O)CN1CCOCC(Cc2cccc(F)c2)C1 (configuration not stated),-12.2
21,CC(C)(C)C(=O)Nc1ccc(Oc2ccsc2C(=O)O)cc1,7.26
22,Cn1cc(CNC(=O)Nc2ccc(S(=O)(=O)C(F)F)cc2)cn1,-5.09
23,CC(NS(C)(=O)=O)C(=O)Nc1ccc2oc(C3CC3)nc2c1 (configuration not stated),2.78

row,Structure (SMILES),cytotoxicity at 10 µM [%]
1,CN(CCCOc1ccccc1)S(=O)(=O)N1CCOCC1,4.38
2,CC(C)C(C#N)N1CCN(C(=O)c2cc(-c3ccccn3)no2)CC1 (configuration not stated),-1.54
3,CC1CCC(O)(CSc2nnnn2C2CC2)CC1 (configuration not stated),-1.97
4,COc1ccc(CNC(=O)N2CCc3sccc3C2)cc1O,7.57
5,O=C(NS(=O)(=O)c1cccc(C(F)(F)F)c1)c1cscn1,1.67
6,COC(=O)c1cccc(S(=O)(=O)Nc2ccc(Cl)c(C(N)=O)c2)c1,7.31
7,CC(c1nc(C2CC2)no1)N1CCN(CCc2ccncc2)CC1 (configuration not stated),-5.65
8,CCOc1ccc(Cl)cc1CCNC(=O)Cn1ccccc1=O,8
9,COc1cccc(CCC(=O)Nc2ccn(C)n2)c1OC,-2.14
10,CC(C(=O)Nc1ccc(C#N)cc1)N1CCc2ccccc21 (configuration not stated),-1.5
11,COc1cc(CNC(=O)Nc2nnc(C(C)C)s2)ccc1O,-2.22
12,Cc1cc(S(=O)(=O)N2CC[C@@H](O)C2)c(Cl)cc1F,-8.59
13,CN(C)C(=O)CS(=O)(=O)Cc1ccn(-c2cccc(F)c2)n1,3.03
14,CC(C)c1nc(C2CCCN(C(=O)CS(=O)(=O)C(C)C)C2)no1 (configuration not stated),8.75
15,Cc1nc(NC(=O)C(C)N2CCN(c3ncccn3)CC2)sc1C (configuration not stated),4.79
16,CCNC(=O)NCc1ccccc1NS(=O)(=O)c1ccccc1,8.27
17,CN(Cc1ccncc1)Cc1nccn1Cc1ccccc1,12.5
18,COCCCN1CCC(NC2CSCCc3ccccc32)CC1 (configuration not stated),-3.32
19,CCN(CC(F)(F)F)C(=O)C1CCCN(Cc2ccccn2)C1 (configuration not stated),-2.3
20,Cc1cc(N(C)C)nc(N2CC(n3cccn3)C2)n1,-3.24
21,c1cc(-c2noc(C3CCC3)n2)cc(N2CCCCC2)n1,-1.39
22,O=C(CCNS(=O)(=O)c1cccnc1)N1CCOC(c2ccccc2)C1 (configuration not stated),5.11
23,CC(=O)NC(c1cc(F)ccc1F)C1CC1 (configuration not stated),-1.99

row,Structure (SMILES),cytotoxicity at 10 µM [%]
1,CC1(C)CCC(CC(=O)O)c2ccccc21 (configuration not stated),2.93
2,Cn1ccnc1-c1noc(NCc2ccccc2)n1,-3.49
3,CCNC(=O)N1CCC(NC(=O)NCCc2cc3ccccc3o2)C1 (configuration not stated),-51.8
4,CN(CC(O)C1CC1)C(=O)c1ccc(-c2nc(C3CC3)n[nH]2)cc1 (configuration not stated),-5.09
5,Cc1cccc(OCCNC(=O)C(C)S(=O)(=O)c2ccccn2)c1 (configuration not stated),5.76
6,Cc1cc(CS(=O)(=O)N(C)C(C)c2ccc(Cl)cc2)on1 (configuration not stated),9.72
7,COC(=O)NCCC(=O)NC(c1ccc(Cl)cc1)C(F)(F)F (configuration not stated),7.51
8,Cc1cnn(CCCOc2ccc3c(c2)OCO3)c1,8.4
9,O=C(CCc1ccco1)Nc1ncn(CC(=O)N2CCCCCC2)n1,-2.29
10,O=C(Cc1ccccc1O)Nc1ccc(N2CCCC2)nc1,9.31
11,c1csc(-c2noc(CC3CCCO3)n2)c1 (configuration not stated),-3.37
12,CC(C(=O)NC(N)=O)N1CCN(c2ccc(C#N)cc2F)CC1 (configuration not stated),-4.4
13,CCCS(=O)(=O)CC(=O)Nc1cc(CC(C)(C)C)n[nH]1,2.43
14,COc1cccc(CN(C)C(=O)CSc2ccc3c(c2)OCCO3)c1,-7.97
15,Cc1ccc(OCC(=O)NCc2ccccc2F)nc1,-12
16,CC[C@H](C)Nc1nccc(-c2cnc3sccn3c2=O)n1,-8.72
17,Cc1noc(C)c1S(=O)(=O)N1C[C@@H](C(=O)O)[C@H](c2ccccn2)C1,-6.71
18,O=C(Nc1nc(-c2ccccc2)ns1)N1CCC(F)CC1,-137
19,Cc1ccc2c(c1)CN(CC(=O)NCCc1ccc(F)cc1)CC(C)O2 (configuration not stated),1.54
20,O=C1O[C@@H]2CN(Cc3ccncc3)C[C@@H]2N1CCCN1CCOCC1,-6.13
21,CCn1nc(C)c(C(C)Nc2cc(C3CCNCC3)nc(C)n2)c1C (configuration not stated),2.38
22,Cc1ccc(C(=O)N2CCC3(CCC(=O)N(CCCO)C3)CC2)c(O)c1,7.4
23,COCCCN1CC2(CCN(C(=O)Cc3csc(C)n3)CC2)CC1=O,5.06

row,Structure (SMILES),cytotoxicity at 10 µM [%]
1,Cc1nc(CCN)cc(N2CCOc3ccc(Cl)cc3C2)n1,-0.29
2,COCCN(Cc1ccsc1)C(=O)c1c(C)cc(C)[nH]c1=O,-2.42
3,O=C(c1scc2c1OCCO2)N1CCN(Cc2cccc(F)c2)CC1,0.993
4,O=C(O)[C@@H]1CN(C(=O)NCC2CCCCC2)C[C@H]1c1ccccn1,7.15
5,CN(C)C(=O)N1CCCn2nc(CNC(=O)CCc3ccsc3)cc2C1,-1.77
6,CC[C@@]1(O)CCN(C(=O)c2ccc(-c3ccco3)cc2)C[C@H]1O,3.75
7,CN(C)[C@H]1CCCCN(Cc2ccccc2Cn2cccn2)C1,-130
8,COc1cc(N(C)Cc2cc(C(C)(C)C)n[nH]2)ncn1,-11.1
9,C[C@@H]1CN(Cc2cc(C(F)(F)F)ccc2F)CC[C@@]1(O)C1CC1,6
10,COc1ccc(Cl)cc1S(=O)(=O)N(C)CC(=O)Nc1ccon1,-3.75
11,Cc1nc2c(c(N3CCN(Cc4ccco4)CC3)n1)CCNCC2,-4.27
12,CCSCC(C)NCc1nc(-c2cccnc2)no1 (configuration not stated),-7.66
13,CC(=O)N[C@H]1CN(CC(=O)NCc2ccccc2C)C[C@@H]1C(C)C,1.69
14,O=C(Nc1cc(C(F)(F)F)c[nH]c1=O)N1CCSCC1,-5.1
15,CCCc1nnc(NC(=O)NC(C)Cn2cccn2)s1 (configuration not stated),-4.05
16,COC(=O)c1ccc(N2CCN(CC(=O)NC(N)=O)C(C)C2)cc1 (configuration not stated),-4.54
17,O=C(O)c1cc(NS(=O)(=O)c2ccc(Br)s2)c(F)cc1F,-7.1
18,Cc1ccc(CNC(=O)CN2CCOC(Cn3cccn3)C2)s1 (configuration not stated),-24.1
19,CN(C)c1cc(C(=O)N2CCN(c3nccs3)CC2)ccn1,-10.8
20,O=C(NCc1ccoc1)Nc1cc(C(F)(F)F)c[nH]c1=O,-0.779
21,Cc1cc(C)n(CC2CCCN2C(=O)Cc2c(C)nn(C)c2C)n1 (configuration not stated),-13.8
22,Cc1ccc(OCc2nc(CNCC3CN(C)CCO3)cs2)cc1 (configuration not stated),-23.5
23,O=C(CCN1CCc2c(ncn2C2CC2)C1)NC1CCCC1,-10.1

row,Structure (SMILES),cytotoxicity at 10 µM [%]
1,CC(C)c1nc(C2CCCN(C(=O)c3ccc4nncn4c3)C2)no1 (configuration not stated),-4.38
2,COCc1nc(C(=O)N2CCCC2Cn2cc(C)cn2)cs1 (configuration not stated),-1.36
3,Cc1ccc(C(CNC(=O)Nc2cn[nH]c2)N2CCOCC2)o1 (configuration not stated),-24.8
4,CCc1noc(C)c1C(=O)N1CCCN(Cc2cscn2)CC1,-0.448
5,Cc1ccc2cccc(C(=O)N3CCN(c4cccnn4)CC3)c2n1,1.91
6,Cc1nn2cccnc2c1C(=O)N1CCCC(Nc2ccccc2)C1 (configuration not stated),5.82
7,CNc1nc(C2CCCN2)nc2c1CCN(S(=O)(=O)C1CCCCC1)C2 (configuration not stated),9.17
8,Cc1cccc(CO[C@@H]2CC[C@H]3[C@H]2OCCN3Cc2nccs2)n1,5.2
9,CN(C)CCN1CCCC12CCN(C(=O)c1ccoc1)CC2,-1.83
10,O=C(CC1CC1)N1CCN(Cc2ccncc2)c2ncccc2C1,10
11,CCOCC1CN(C(=O)Cc2ccccn2)Cc2cnn(C)c21 (configuration not stated),6.9
12,CC(C)(CNCc1ccc(OCc2cscn2)cc1)C(N)=O,-137
13,CCOCC1CN(C(=O)c2ccncc2)Cc2nn(C)cc21 (configuration not stated),-5.82
14,Cc1ccc(CN2C[C@@H]3CCN(Cc4ccncc4)C(=O)[C@H]3C2)s1,4.53
15,CN1Cc2[nH]nc(COCC3CC3)c2C1,18
16,Cc1ncsc1CN1CC[C@H]2OCC[C@@]2(C(=O)NC2CC2)C1,2.75
17,c1c(CN2CCCCC2)nc2n1CCNC2,3.91
18,Cc1ccc(NC(=O)Nc2c(O)c3ccccc3oc2=O)cc1C,5.89
19,O=C1CCC2(CCC(NC(=O)NCc3ccccc3)CC2)N1 (configuration not stated),-0.0957
20,CC(C)NC(=O)[C@H]1C[C@H]2CN(C(=O)NCc3ccccc3)C[C@@H]1O2,5.5
